# Assay results: ChEMBL document CHEMBL1125007 (J Med Chem, 1990)
# pIC50: −log10 of the molar value.
# Columns and labels:
# [1] = Rate constant for hydrolysis in aqueous acetone.; type: ADME; set-up: scale not given here; details: buffer
# P388 [2] = test: Cytotoxicity against P388 leukemia cell line; type: functional, cell-based; details: Mus musculus
# How it was run: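 P388 murine leukemia cells kept in log phase in RPMI 1640 with 10% fetal calf serum. Drug was present in 96-well microcultures for the whole 72 h growth period. Final cell density was read by a slightly modified MTT method. IC50 is the nominal concentration cutting density to 50% of controls, with eight control cultures per plate.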
# Nucleic Acid [3] = test: DNA crosslinking ability at a concentration of 0.2 uM determined after Agarose gel electrophoresis run for 24 hr; + indicates Significant crosslinking; type: functional
# P388 [4] = test: Optimal dose (i.p.) given after inoculation with wild type 10 E 6 P388/W leukemia cell lines, measured on day 1; type: functional, Mus musculus
# How it was run: (§1)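 Single intraperitoneal dose given in 0.1 or 0.2 mL of 30% v/v ethanol-water on day 1 after intraperitoneal inoculation of 10^6 P388 leukemia cells. ILS is the percent increase in lifespan of treated tumor-bearing animals at that optimal dose.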
# Nucleic Acid [5] = test: pBR322/DHFR26 DNA crosslinking ability at a concentration of 0.02 uM determined after Agarose gel electrophoresis run for 4 hr; +/- indicates Slight crosslinking; type: functional
# Nucleic Acid [6] = test: pBR322/DHFR26 DNA crosslinking ability at a concentration of 0.2 uM determined after Agarose gel electrophoresis run for 4 hr; + indicates Significant crosslinking; type: functional
# [7] = Relative lipophilicity; type: physicochemical; details: octanol/water
# How it was run: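 Relative lipophilicity of the side-chain fragment -NH(CH2)nX-, calculated from substituent fragment values.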
# CHO-AA8 = test: Cytotoxicity against AA8 cell line; type: functional, cell-based; details: Cricetulus griseus
# How it was run: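 AA8 Chinese hamster ovary cells kept in log phase in Alpha MEM with 10% fetal calf serum. Drug was applied in 96-well microcultures for 18 h, then removed by three washes with fresh medium. Cells grew a further 72 h before cell density was read by methylene blue staining. IC50 is the nominal concentration cutting density to 50% of controls, with eight controls per plate.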
# UV4 (Cricetulus griseus) = test: Relative cytotoxic potency given as Hypersensitivity ratio of (IC50 for AA8 cell line) to (IC50 for UV4 cell line)
# [8] = Rate constant for alkylation of 4-(4-nitrobenzyl)pyridine; type: ADME
# P388 [9] = test: Increase in life span of the drug treated animals against P388 leukemia when treated at a optimal dose of 45 mg/kg; type: functional; details: Mus musculus; how it was run: as §1
# P388 [10] = test: Increase in life span of the drug treated animals against P388 leukemia when treated at a optimal dose of 65 mg/kg; No activity at all doses; type: functional, organism-based; set-up: dose 65 mg/kg; details: Mus musculus; how it was run: as §1
# P388 [11] = test: Increase in life span of the drug treated animals against P388 leukemia when treated at a optimal dose of 26 mg/kg; type: functional; details: Mus musculus; how it was run: as §1
# P388 [12] = test: Increase in life span of the drug treated animals against P388 leukemia when treated at a optimal dose of 30 mg/kg; type: functional; details: Mus musculus; how it was run: as §1
# Nucleic Acid [13] = test: pBR322/DHFR26 DNA crosslinking ability at a concentration of 0.02 uM determined after Agarose gel electrophoresis run for 4 hr; + indicates Significant crosslinking; type: functional
# Nucleic Acid [14] = test: pBR322/DHFR26 DNA crosslinking ability at a concentration of 0.2 uM determined after Agarose gel electrophoresis run for 4 hr; ++ extensive Significant crosslinking; type: functional
# Nucleic Acid [15] = test: DNA crosslinking ability at a concentration of 0.2 uM determined after Agarose gel electrophoresis run for 24 hr; ++ indicates extensive crosslinking; type: functional
# P388 [16] = test: Increase in life span of the drug treated animals against P388 leukemia when treated at a optimal dose of 13.3 mg/kg; type: functional; details: Mus musculus; how it was run: as §1
# P388 [17] = test: Increase in life span of the drug treated animals against P388 leukemia when treated at a optimal dose of 8.9 mg/kg; type: functional; details: Mus musculus; how it was run: as §1
# P388 [18] = test: Increase in life span of the drug treated animals against P388 leukemia when treated at a optimal dose of 65 mg/kg; type: functional; details: Mus musculus; how it was run: as §1
SMILES,pIC50 (P388 [2]),OD (P388 [4]) [mg/kg],Relative lipophilicity [7],pIC50 (CHO-AA8),HF (UV4 (Cricetulus griseus)),other results
Cl.Cl.Cl.Cl.ClCCN(CCCl)c1ccc(CCCNc2c3ccccc3nc3ccccc23)cc1,7.21,45,0.67,6.51,43,KH [1]: 14500 s⁻¹; DNA crosslinking (Nucleic Acid [3]): Significant crosslinking; DNA crosslinking (Nucleic Acid [5]): +/-; DNA crosslinking (Nucleic Acid [6]): Significant crosslinking; KNBP [8]: 146000 s⁻¹; ILS at 45 mg/kg (P388 [9]): 25%
Cl.O=S(=O)(CCCNc1c2ccccc2nc2ccccc12)c1ccc(N(CCCl)CCCl)cc1,5.59,45,-1.14,5.01,5.1,ILS (P388 [10]): No activity
Cl.ClCCN(CCCl)c1ccc(SCCCCNc2c3ccccc3nc3ccccc23)cc1,6.31,26,1.22,5.86,21,ILS at 26 mg/kg (P388 [11]): 48%
O=S(=O)(CCCCCNc1c2ccccc2nc2ccccc12)c1ccc(N(CCCl)CCCl)cc1,6.12,–,-0.38,–,1,–
O=C(O)CCCc1ccc(N(CCCl)CCCl)cc1 [CHLORAMBUCIL],5.12,–,–,–,58,–
ClCCN(CCCl)c1ccc(OCCCCNc2c3ccccc3nc3ccccc23)cc1,7.20,45,0.64,6.55,55,ILS at 45 mg/kg (P388 [9]): 47%
Cl.ClCCN(CCCl)c1ccc(OCCNc2c3ccccc3nc3ccccc23)cc1,7.14,30,-0.02,6.57,54,ILS at 30 mg/kg (P388 [12]): 42%
Cl.Cl.Cl.Cl.ClCCN(CCCl)c1ccc(CCCCCNc2c3ccccc3nc3ccccc23)cc1,7.09,45,1.75,6.51,59,KH [1]: 32000 s⁻¹; DNA crosslinking (Nucleic Acid [13]): extensive crosslinking; DNA crosslinking (Nucleic Acid [14]): extensive crosslinking; KNBP [8]: 144000 s⁻¹; DNA crosslinking (Nucleic Acid [15]): extensive crosslinking; ILS at 45 mg/kg (P388 [9]): 58%
Cl.Cl.Cl.Cl.ClCCN(CCCl)c1ccc(SCCCNc2c3ccccc3nc3ccccc23)cc1,6.44,13.3,0.79,5.96,18,ILS at 13.3 mg/kg (P388 [16]): 38%
Cl.Cl.Cl.Cl.ClCCN(CCCl)c1ccc(CCCCNc2c3ccccc3nc3ccccc23)cc1,7.07,45,1.21,6.36,36,KH [1]: 20600 s⁻¹; DNA crosslinking (Nucleic Acid [3]): Significant crosslinking; DNA crosslinking (Nucleic Acid [5]): +/-; DNA crosslinking (Nucleic Acid [6]): Significant crosslinking; KNBP [8]: 225000 s⁻¹; ILS at 45 mg/kg (P388 [9]): 52%
ClCCN(CCCl)c1ccc(OCCCCCNc2c3ccccc3nc3ccccc23)cc1,7.30,–,1.18,–,46,DNA crosslinking (Nucleic Acid [3]): Significant crosslinking
ClCCN(CCCl)c1ccc(CCCCCCNc2c3ccccc3nc3ccccc23)cc1,6.87,–,2.29,–,36,KH [1]: 33900 s⁻¹; DNA crosslinking (Nucleic Acid [3]): Significant crosslinking; DNA crosslinking (Nucleic Acid [6]): Significant crosslinking; DNA crosslinking (Nucleic Acid [13]): Significant crosslinking; KNBP [8]: 157000 s⁻¹
Cl.O=S(=O)(CCNc1c2ccccc2nc2ccccc12)c1ccc(N(CCCl)CCCl)cc1,5.64,65,-1.17,4.74,3.3,ILS (P388 [10]): No activity
Cl.Cl.Cl.Cl.ClCCN(CCCl)c1ccc(OCCCNc2c3ccccc3nc3ccccc23)cc1,7.33,8.9,0.26,6.42,54,ILS at 8.9 mg/kg (P388 [17]): 27%
Cl.O=S(=O)(CCCCNc1c2ccccc2nc2ccccc12)c1ccc(N(CCCl)CCCl)cc1,5.72,30,-0.92,5.77,1.4,ILS (P388 [10]): No activity
ClCCN(CCCl)c1ccc(SCCCCCNc2c3ccccc3nc3ccccc23)cc1,6.42,–,1.76,–,19,–
Cl.Cl.Cl.Cl.ClCCN(CCCl)c1ccc(SCCNc2c3ccccc3nc3ccccc23)cc1,6.43,65,0.42,5.92,24,ILS at 65 mg/kg (P388 [18]): 37%
